Source: article PMC5743405 (International Journal of Oncology, 2017)

Experiments:
TACR2 = assay: PathHunter β-arrestin; assay type: cell-based; details: agonist mode, 6 μM
GPR103 = assay: PathHunter β-arrestin; assay type: cell-based; details: 6 μM
Outline: (§1)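 Vendor-run (DiscoveRx) PathHunter enzyme fragment complementation. β-Arrestin carries the EA fragment and the receptor carries ED; recruitment restores β-gal activity, read by chemiluminescence (RLU). Agonist % activity = vehicle-subtracted RLU relative to max control ligand (gpcrMAX) or to vehicle (orphanMAX). Antagonist % inhibition = 100% × (1 − vehicle-subtracted sample RLU / vehicle-subtracted EC80 agonist control RLU).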

HTR1E = assay: PathHunter β-arrestin; assay type: cell-based; details: 6 μM
Outline: as §1

HTR1B = assay: PathHunter β-arrestin; assay type: cell-based; details: antagonist mode, 6 μM
Outline: as §1

TLR8 = assay: western blot, JJ012 cells; assay type: cell-based, human; details: vs untreated control, overnight incubation
P2RY2 = assay: PathHunter β-arrestin; assay type: cell-based; details: 6 μM
Outline: (§2)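 β-Arrestin recruitment to GPCR read by β-galactosidase fragment complementation and chemiluminescence. Agonist: % = 100 × (test − vehicle)/(max control ligand − vehicle), hit at >30% and RLU > baseline + 3 SD. Antagonist, against EC80 agonist: % inhibition = 100 × (1 − (test − vehicle)/(EC80 − vehicle)), hit at >35% and RLU < EC80 − 3 SD.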

C5AR1 = assay: PathHunter β-arrestin; assay type: cell-based; details: antagonist mode, 6 μM
Outline: (§3)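 β-Arrestin recruitment assay: the enzyme acceptor is fused to β-arrestin and the ED fragment to the GPCR. Recruitment restores β-galactosidase, read by chemiluminescence. % activity = 100% × (test − vehicle)/(max control ligand − vehicle). % inhibition = 100% × (1 − (test − vehicle)/(EC80 control − vehicle)). An agonist hit needs >30% activity and RLU > baseline + 3×SD. An antagonist hit needs >35% inhibition and RLU < EC80 RLU − 3×SD.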

CALCR = assay: PathHunter β-arrestin; assay type: cell-based; details: 6 μM
Outline: as §3

AGTR1 = assay: PathHunter β-arrestin; assay type: cell-based; details: agonist mode, 6 μM
Outline: as §3

ADRB1 = assay: PathHunter β-arrestin; assay type: cell-based; details: 6 μM
Outline: as §3

CXCR5 = assay: PathHunter β-arrestin; assay type: cell-based; details: 6 μM
Outline: (§4)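 Engineered cells express the receptor fused to one β-galactosidase fragment (ED) and β-arrestin fused to the complementing fragment (EA). Receptor activation recruits β-arrestin, which restores enzyme activity, and this is read by chemiluminescence (RLU). Agonist % activity is 100% × (test − vehicle)/(maximal control ligand − vehicle). Antagonist mode is challenged with an EC80 control agonist, and % inhibition is 100% × (1 − (test − vehicle)/(EC80 − vehicle)). Hits require >30% activity or >35% inhibition, plus a 3×SD RLU margin.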

SSTR5 = assay: PathHunter β-arrestin; assay type: cell-based; details: agonist mode, 6 μM
CXCR2 = assay: PathHunter β-arrestin; assay type: cell-based; details: 6 μM
Outline: as §4

PTAFR = assay: PathHunter β-arrestin; assay type: cell-based; details: 6 μM
Outline: as §2

F2RL3 = assay: PathHunter β-arrestin; assay type: cell-based; details: 6 μM
Outline: as §4

DRD2S = assay: PathHunter β-arrestin; assay type: cell-based; details: antagonist mode, 6 μM
Outline: as §4

TSHR(L) = assay: PathHunter β-arrestin; assay type: cell-based; details: antagonist mode, 6 μM
GPR1 = assay: PathHunter β-arrestin; assay type: cell-based; details: antagonist mode, 6 μM
Outline: as §1

GPR92 = assay: PathHunter β-arrestin; assay type: cell-based; details: 6 μM
Outline: as §1

NPY2R = assay: PathHunter β-arrestin; assay type: cell-based; details: antagonist mode, 6 μM
Outline: as §1

GPR119 = assay: PathHunter β-arrestin; assay type: cell-based; details: 6 μM
Outline: as §1

CMKLR1 = assay: PathHunter β-arrestin; assay type: cell-based; details: antagonist mode, 6 μM
Outline: as §4

TLR6 = assay: western blot, JJ012 cells; assay type: cell-based, human; details: vs untreated control, overnight incubation
TLR4 = assay: western blot, JJ012 cells; assay type: cell-based, human; details: vs untreated control, overnight incubation
OPRK1 = assay: PathHunter β-arrestin; assay type: cell-based; details: antagonist mode, 6 μM
Outline: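 GPCR-ED fusion and β-arrestin-EA fusion; arrestin recruitment restores β-galactosidase, read by chemiluminescence. Antagonist mode uses EC80 agonist challenge. % inhibition = 100 × (1 − (test − vehicle RLU)/(EC80 control − vehicle RLU)). Hit requires >35% inhibition and mean RLU below EC80 RLU − 3 × EC80 SD.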

MRGPRX2 = assay: PathHunter β-arrestin; assay type: cell-based; details: antagonist mode, 6 μM
Outline: as §1

ADRA2B = assay: PathHunter β-arrestin; assay type: cell-based; details: antagonist mode, 6 μM
Outline: as §3

NPBWR1 = assay: PathHunter β-arrestin; assay type: cell-based; details: agonist mode, 6 μM
Outline: as §1

c-Myc = assay: RT2 qPCR primer assay, JJ012 cells; assay type: cell-based, human
Outline: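 RNA extracted from treated and control JJ012 cells, checked by spectrophotometry and reverse transcribed. SYBR Green qPCR with custom primer assays on three samples in technical triplicates. Ct normalized to the average of GAPDH and ACTB. Fold change vs control by 2^−ΔΔCt, shown as a heat map of average Ct.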

mTOR kinase (mTORC1) = details: chondrosarcoma; ref [4],[5]; cited from earlier work
GPCR receptors = assay: PathHunter β-arrestin gpcrMAX panel, agonist mode; assay type: cell-based; details: summary of Table I
Outline: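 β-Arrestin fused to the EA fragment and GPCR fused to the ED fragment; recruitment restores β-galactosidase, read by chemiluminescence. % agonist = 100 × (mean test − mean vehicle)/(mean max control ligand − mean vehicle). Hit requires >30% activity and mean RLU above baseline + 3 × baseline SD.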

Proline rich polypeptide 1 [PRP-1]
% Activity (TACR2): 1% | % Activity (GPR103; agonist mode): 2% | % Inhibition (GPR103; antagonist mode): 6% | % Activity (HTR1E; agonist mode): 3% | % Inhibition (HTR1E; antagonist mode): 5% | % Inhibition (HTR1B): 4% | protein expression (TLR8): no indication of PRP-1 effect | % Activity (P2RY2; agonist mode): 2% | % Inhibition (P2RY2; antagonist mode): −4% | % Inhibition (C5AR1): 3% | % Activity (CALCR; agonist mode): 1% | % Inhibition (CALCR; antagonist mode): 1% | % Activity (AGTR1): 2% | % Activity (ADRB1; agonist mode): 1% | % Inhibition (ADRB1; antagonist mode): −5% | % Activity (CXCR5; agonist mode): 1% | % Inhibition (CXCR5; antagonist mode): −8% | % Activity (SSTR5): 1% | % Activity (CXCR2; agonist mode): 1% | % Inhibition (CXCR2; antagonist mode): −3% | % Activity (PTAFR; agonist mode): 1% | % Inhibition (PTAFR; antagonist mode): −8% | % Activity (F2RL3; agonist mode): −1% | % Inhibition (F2RL3; antagonist mode): −1% | % Inhibition (DRD2S): 6% | % Inhibition (TSHR(L)): −4% | % Inhibition (GPR1): −5% | % Activity (GPR92; agonist mode): 1% | % Inhibition (GPR92; antagonist mode): 12% | % Inhibition (NPY2R): −2% | % Activity (GPR119; agonist mode): 3% | % Inhibition (GPR119; antagonist mode): −1% | % Inhibition (CMKLR1): −2% | protein expression (TLR6): increased in dose-dependent manner | protein expression (TLR4): PRP-1 did not have any effect | % Inhibition (OPRK1): −12% | % Inhibition (MRGPRX2): −8% | % Inhibition (ADRA2B): 2% | % Activity (NPBWR1): 3% | gene expression (c-Myc; 10 μg/ml PRP-1, heat map, technical triplicates): went down drastically | c-Myc gene expression, dose response (c-Myc; qRT-PCR, 1 and 10 μg/ml): downregulation of its gene expression in dose-response manner | mTOR kinase (mTORC1) inhibition (mTOR kinase (mTORC1)): mTOR kinase (mTORC1) inhibitor in chondrosarcoma | GPCR coupling, agonist mode (GPCR receptors): no indication that PRP-1 was G protein coupled
